Experimental data published in ChEMBL document CHEMBL4052819 (2017).
In brackets after ≈: the same amount, converted by molar mass. Activity calls are given as the source filed them. The calls are words filed in the database; no cut-off is given here. Non-standard residues stand in square brackets, D forms with d. Residues, ends and D or L forms follow the SMILES beside them. *: point of attachment. Cha = N[C@@H](CC1CCCCC1)C(=O)O; Heptanoyl = CCCCCCC(=O)*; Dab = NCC[C@H](N)C(=O)O

Legend:
[1] = system: Escherichia coli; assay: Antibacterial activity against Escherichia coli ATCC 25922 after 18 to 20 hrs in presence of 95% serum by broth microdilution method; format: functional
Outline: (§1)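 Same microdilution with human serum as medium: compound 2-fold diluted in 100% serum, mixed 1:1 with 90% serum holding ~1.5 × 10^5 CFU/mL, giving 95% serum and final 0.5–64 μg/mL. MIC read as no visible growth after incubation as for the broth test.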

[2] = system: Staphylococcus aureus; assay: Antibacterial activity against methicillin-resistant Staphylococcus aureus ATCC 43300 after 18 to 20 hrs by broth microdilution method; format: functional
Outline: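 Broth microdilution in tryptic soy broth: 2-fold dilutions mixed 1:1 with ~1.5 × 10^5 CFU/mL bacterial suspension in TSB, final 0.5–32 μg/mL, 37 °C for 18–20 h. MIC = lowest concentration with no visible growth. At least three independent experiments, one replicate each.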

[3] = system: Pseudomonas aeruginosa; assay: Bactericidal activity against Pseudomonas aeruginosa ATCC 27853; format: functional; conditions: read-out: MBC99.9
Outline: (§2)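 MBC from MIC plates at end point: 50 μL from each well with no visible growth plated on tryptic soy agar and counted. MBC taken as lowest concentration giving ≥99.9% fall in viable count relative to initial inoculum. Three independent experiments, one replicate each.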

[4] = system: Klebsiella pneumoniae; assay: Antibacterial activity against Klebsiella pneumoniae ATCC 13883 after 18 to 20 hrs by broth microdilution method; format: functional
[5] = system: Enterococcus faecium; assay: Antibacterial activity against Enterococcus faecium ATCC 19434 after 18 to 20 hrs by broth microdilution method; format: functional
Outline: (§3)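 Broth microdilution in tryptic soy broth: 2-fold dilutions mixed 1:1 with ~1.5 × 10^5 CFU/mL inoculum, final 0.5–32 μg/mL; 37 °C, 18–20 h. MIC taken as lowest concentration giving no visible growth. At least three independent experiments, one replicate each.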

[6] = system: Staphylococcus aureus; assay: Bactericidal activity against Staphylococcus aureus ATCC 29213; format: functional; conditions: read-out: MBC99.9; outline: as §2
[7] = system: Staphylococcus aureus; assay: Antibacterial activity against Staphylococcus aureus ATCC 29213 after 18 to 20 hrs by broth microdilution method; format: functional; outline: as §3
[8] = system: Escherichia coli; assay: Antibacterial activity against Escherichia coli ATCC 25922 after 18 to 20 hrs by broth microdilution method; format: functional; outline: as §3
[9] = system: Escherichia coli; assay: Bactericidal activity against Escherichia coli ATCC 25922; format: functional; conditions: read-out: MBC99.9; outline: as §2
[10] = system: Staphylococcus aureus; assay: Bactericidal activity against methicillin-resistant Staphylococcus aureus ATCC 43300; format: functional; conditions: read-out: MBC99.9
Outline: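 MBC taken at the end of the MIC test: 50 μL from each well without visible growth plated on tryptic soy agar. MBC = lowest concentration giving ≥99.9% reduction in viable cells relative to the initial inoculum. Three independent experiments, one replicate each.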

[11] = system: Acinetobacter baumannii; assay: Bactericidal activity against Acinetobacter baumannii ATCC 19606; format: functional; conditions: ATCC 19606 = CIP 70.34 = JCM 6841, read-out: MBC99.9; outline: as §2
[12] = system: Staphylococcus aureus; assay: Antibacterial activity against Staphylococcus aureus ATCC 29213 after 18 to 20 hrs in presence of 95% serum by broth microdilution method; format: functional; outline: as §1
[13] = system: Acinetobacter baumannii; assay: Antibacterial activity against Acinetobacter baumannii ATCC 19606 after 18 to 20 hrs by broth microdilution method; format: functional; conditions: ATCC 19606 = CIP 70.34 = JCM 6841
[14] = system: Pseudomonas aeruginosa; assay: Antibacterial activity against Pseudomonas aeruginosa ATCC 27853 after 18 to 20 hrs by broth microdilution method; format: functional; outline: as §3
[15] = system: Klebsiella pneumoniae; assay: Bactericidal activity against Klebsiella pneumoniae ATCC 13883; format: functional; conditions: read-out: MBC99.9; outline: as §2
[16] = system: Pseudomonas aeruginosa; assay: Bactericidal activity against Pseudomonas aeruginosa ATCC 27853 after 60 mins in presence of LPS; format: functional
Outline: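 P. aeruginosa at ~10^6 CFU/mL in TSB with E. coli O111:B4 LPS (final 10, 25, 50 or 100 μg/mL), then compound at final 16 μg/mL. Incubated 37 °C, 200 rpm, 60 min; survivors counted on TSA. Three independent experiments, one replicate each.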

[17] = system: Enterococcus faecium; assay: Bactericidal activity against Enterococcus faecium ATCC 19434; format: functional; conditions: read-out: MBC99.9; outline: as §2
[18] = system: Escherichia coli; assay: Antibacterial activity against Escherichia coli ATCC 25922 in presence of 100% serum measured immediately post compound addition in serum by broth microdilution method; format: functional
Outline: (§4)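 Serum stability: compound added to 100% human serum at final 64 μg/mL, held at 37 °C, sampled at 0, 6, 12 and 24 h. […] Residual activity compared with untreated control.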

[19] = system: Klebsiella pneumoniae; assay: Potentiation of clarithromycin-mediated antibacterial activity against Klebsiella pneumoniae ATCC 13883 assessed as decrease in clarithromycin MIC at 4 ug/ml by checkerboard method relative to control; format: functional
[20] = system: Klebsiella pneumoniae; assay: Potentiation of rifampicin-mediated antibacterial activity against Klebsiella pneumoniae ATCC 13883 assessed as rifampicin MIC at 2 ug/ml by checkerboard method (reference value: 16 ug/ml); format: functional
[21] = system: Acinetobacter baumannii; assay: Potentiation of rifampicin-mediated antibacterial activity against Acinetobacter baumannii ATCC 19606 assessed as rifampicin MIC at 2 ug/ml by checkerboard method (reference value: 16 ug/ml); format: functional; conditions: ATCC 19606 = CIP 70.34 = JCM 6841
[22] = system: Escherichia coli; assay: Antibacterial activity against Escherichia coli ATCC 25922 in presence of 100% serum after 12 hrs by broth microdilution method; format: functional; conditions: ATCC 25922, 12 h; outline: as §4
[23] = system: Acinetobacter baumannii; assay: Potentiation of rifampicin-mediated antibacterial activity against Acinetobacter baumannii ATCC 19606 assessed as decrease in rifampicin MIC at 4 ug/ml by checkerboard method relative to control; format: functional, ATCC 19606 = CIP 70.34 = JCM 6841
[24] = system: Escherichia coli; assay: Antibacterial activity against Escherichia coli ATCC 25922 in presence of 100% serum after 24 hrs by broth microdilution method; format: functional; conditions: ATCC 25922, 24 h; outline: as §4
[25] = system: Klebsiella pneumoniae; assay: Potentiation of rifampicin-mediated antibacterial activity against Klebsiella pneumoniae ATCC 13883 assessed as decrease in rifampicin MIC at 2 ug/ml by checkerboard method relative to control; format: functional
[26] = system: Escherichia coli; assay: Antibacterial activity against Escherichia coli ATCC 25922 in presence of 100% serum after 6 hrs by broth microdilution method; format: functional; conditions: ATCC 25922, 6 h; outline: as §4
[27] = system: Klebsiella pneumoniae; assay: Potentiation of ampicillin-mediated antibacterial activity against Klebsiella pneumoniae ATCC 13883 assessed as decrease in ampicillin MIC at 4 ug/ml by checkerboard method relative to control; format: functional
[28] = system: Klebsiella pneumoniae; assay: Potentiation of vancomycin-mediated antibacterial activity against Klebsiella pneumoniae ATCC 13883 assessed as decrease in vancomycin MIC at 4 ug/ml by checkerboard method relative to control; format: functional
[29] = system: Klebsiella pneumoniae; assay: Potentiation of erythromycin-mediated antibacterial activity against Klebsiella pneumoniae ATCC 13883 assessed as decrease in erythromycin MIC at 4 ug/ml by checkerboard method relative to control; format: functional
[30] = system: Acinetobacter baumannii; assay: Potentiation of vancomycin-mediated antibacterial activity against Acinetobacter baumannii ATCC 19606 assessed as decrease in vancomycin MIC at 4 ug/ml by checkerboard method relative to control; format: functional, ATCC 19606 = CIP 70.34 = JCM 6841
[31] = system: Acinetobacter baumannii; assay: Potentiation of clarithromycin-mediated antibacterial activity against Acinetobacter baumannii ATCC 19606 assessed as decrease in clarithromycin MIC at 4 ug/ml by checkerboard method relative to control; format: functional, ATCC 19606 = CIP 70.34 = JCM 6841
[32] = system: Acinetobacter baumannii; assay: Potentiation of erythromycin-mediated antibacterial activity against Acinetobacter baumannii ATCC 19606 assessed as decrease in erythromycin MIC at 4 ug/ml by checkerboard method relative to control; format: functional, ATCC 19606 = CIP 70.34 = JCM 6841
[33] = system: Acinetobacter baumannii; assay: Potentiation of ampicillin-mediated antibacterial activity against Acinetobacter baumannii ATCC 19606 assessed as decrease in ampicillin MIC at 4 ug/ml by checkerboard method relative to control; format: functional, ATCC 19606 = CIP 70.34 = JCM 6841
[34] = system: Staphylococcus aureus; assay: Antibiofilm activity against methicillin-resistant Staphylococcus aureus LAC established catheter-associated biofilm model at 20 times MIC after 72 hrs relative to control; format: functional

`CCCCCCC(=O)N[C@@H](CCN)C(=O)N[C@@H](Cc1ccccc1)C(=O)N[C@@H](CCN)C(=O)N[C@H](Cc1ccccc1)C(=O)N[C@@H](CC(C)C)C(=O)N[C@@H](CCN)C(=O)N[C@H](CC(C)C)C(=O)N[C@@H](Cc1ccccc1)C(=O)N[C@@H](CO)C(N)=O` (Heptanoyl-[Dab]F[Dab][dF]L[Dab][dL]FS-NH2) showed an MIC [1] of 32 µg/mL, an MIC [2] of 8 µg/mL (≈ 6.75 µM) and an MBC [3] of 4 µg/mL (≈ 3.38 µM). The MIC [4] was 1 µg/mL (≈ 0.844 µM), the MIC [5] was 8 µg/mL (≈ 6.75 µM) and the MBC [6] was 8 to 32 µg/mL (≈ 6.75 to 27 µM). It also gave an MIC [7] of 8 µg/mL (≈ 6.75 µM), an MIC [8] of 0.5 to 2 µg/mL (≈ 0.422 to 1.69 µM) and an MBC [9] of 8 to 16 µg/mL (≈ 6.75 to 13.5 µM). The MBC [10] was 8 to 16 µg/mL (≈ 6.75 to 13.5 µM), the MBC [11] was 4 µg/mL (≈ 3.38 µM) and the MIC [12] was 32 to 64 µg/mL. For the same molecule, the MIC [13] was 2 to 4 µg/mL (≈ 1.69 to 3.38 µM), the MIC [14] was 1 to 2 µg/mL (≈ 0.844 to 1.69 µM) and the MBC [15] was 2 µg/mL (≈ 1.69 µM). For the same molecule, the Activity [16] was “inactive” and the MBC [17] was 16 µg/mL (≈ 13.5 µM).

With `CC[C@H](C)[C@H](NC(=O)[C@H](CCN)NC(=O)[C@@H](N)CC1CCCCC1)C(=O)N[C@@H](CCN)C(=O)N[C@H](Cc1ccccc1)C(=O)N[C@@H](CC(C)C)C(=O)N[C@@H](CCN)C(=O)N[C@@H](C(=O)N[C@@H](CC(C)C)C(=O)N[C@@H](CO)C(N)=O)C(C)C` (H-[Cha][Dab]I[Dab][dF]L[Dab][dV]LS-NH2) the MIC [18] was 1 to 2 µg/mL, the MIC [1] was 2 µg/mL and the “fold change (FC)” value [19] was 2048 - 4096. It also gave an MIC [20] of 3.9 ng/mL, an MIC [2] of 32 µg/mL (≈ 28 µM) and an MBC [3] of 16 to 32 µg/mL (≈ 14 to 28 µM). The MIC [21] was 3.9 to 7.8 ng/mL, the MIC [4] was 32 µg/mL (≈ 28 µM) and the MIC [22] was > 32 µg/mL. The MIC [5] was > 32 µg/mL, the “fold change (FC)” value [23] was 4096 and the MIC [7] was > 32 µg/mL. For the same molecule, the MIC [8] was 4 to 8 µg/mL (≈ 3.5 to 7 µM), the MIC [24] was > 32 µg/mL and the “fold change (FC)” value [25] was “>=8192”. For the same molecule, the MIC [26] was > 32 µg/mL, the “fold change (FC)” value [27] was 1 and the “fold change (FC)” value [28] was 1. For the same molecule, the “fold change (FC)” value [29] was 512, the “fold change (FC)” value [30] was 32 - 64 and the “fold change (FC)” value [31] was 2048. For the same molecule, the “fold change (FC)” value [32] was 64, the MIC [12] was > 64 µg/mL and the MIC [13] was ≥ 32 µg/mL. For the same molecule, the “fold change (FC)” value [33] was 2 - 4 and the MIC [14] was 2 to 8 µg/mL (≈ 1.75 to 7 µM).

`CCCCCCCCCC(=O)N[C@@H](Cc1c[nH]c2ccccc12)C(=O)N[C@@H](CC(N)=O)C(=O)N[C@@H](CC(=O)O)C(=O)N[C@@H]1C(=O)NCC(=O)N[C@@H](CCCN)C(=O)N[C@@H](CC(=O)O)C(=O)N[C@H](C)C(=O)N[C@@H](CC(=O)O)C(=O)NCC(=O)N[C@H](CO)C(=O)N[C@@H]([C@H](C)CC(=O)O)C(=O)N[C@@H](CC(=O)c2ccccc2N)C(=O)O[C@@H]1C` [DAPTOMYCIN] showed an Activity [34] of 17%.

For `CCO/N=C(\C(=O)N[C@@H]1C(=O)N2C(C(=O)[O-])=C(Sc3nc(-c4cc[n+](C)cc4)cs3)CS[C@H]12)c1nsc(NP(=O)(O)O)n1`, the Activity [34] was “inactive”.
